The values below come from ChEMBL document CHEMBL1139714, “Effects of alpha-substitutions on structure and biological activity of anticancer chalcones” (Bioorg Med Chem Lett, 2006).

One assay deals with K562. As to the kind of experiment: Cytotoxicity against human K562 cells after 5 days by MTT assay. Type of assay: cell-based. Particulars: K562, 120 h. The procedure, abridged: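 K562 human chronic myelogenous leukaemia cells were cultured at 37 °C with drug for 5 days, and growth was read by MTT assay. IC50 was taken as the concentration giving 50% inhibition of cell growth.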
On the technique in general: Formazan colour is commonly taken as a measure of viable cells.

For another assay, the target named is Tubulin. As to the kind of experiment: Inhibition of tubulin. The class given is protein-complex assay, Homo sapiens.

Broadly, the IC50 is the concentration that inhibits the measured activity by half. Read a low IC50 as inhibition by little substance. With `CCOC(=O)/C(=C/c1ccc(OC)c(OC)c1OC)C(=O)c1cc(OC)c(OC)c(OC)c1`, the IC50 in the assay with K562 was more than 10 µM.

For the molecule `COc1ccc(/C=C(\C)C(=O)c2cc(OC)c(OC)c(OC)c2)cc1O`, at Tubulin, half-maximal inhibition (IC50) required 1.8 µM. This lies in the single-digit micromolar range.

Take `COc1ccc(/C=C(\F)C(=O)c2cc(OC)c(OC)c(OC)c2)c(F)c1`: the 50% inhibitory concentration (IC50) in the assay with K562 was found to be 1.19 µM.

In the case of `COc1ccc(/C=C(\C#N)C(=O)c2cc(OC)c(OC)c(OC)c2)cc1OC`, the IC50 in the assay with K562 was more than 10 µM.

In turn, `COc1ccc(/C=C(\C#N)C(=O)c2cc(OC)c(OC)c(OC)c2)cc1O` returned a half-inhibitory concentration (IC50) in the assay with K562 of 4.2 µM. That is a single-digit micromolar value.

`COc1ccc(/C=C(\F)C(=O)c2cc(OC)c(OC)c(OC)c2)cc1Br` returned an IC50 with K562 of 6 µM.

As to `COc1cc(C(=O)/C(F)=C/c2ccc3c(c2)OCO3)cc(OC)c1OC`, the IC50 with K562 came out at 0.8 µM.

`COc1ccc(/C=C(\C#N)C(=O)c2cc(OC)c(OC)c(OC)c2)cc1F`: the IC50 in the assay on K562 was more than 10 µM.

With `COc1cc(C(=O)/C(F)=C/c2ccc(OC)c(OC)c2OC)cc(OC)c1OC`, it took 10 µM to reach half-maximal inhibition with K562 (IC50).

For `CCOC(=O)/C(=C\c1ccc(OC)c(O)c1)C(=O)c1cc(OC)c(OC)c(OC)c1`, 0.87 µM corresponded to half-maximal inhibition in the assay with K562 (IC50).

Regarding `COc1cc(C(=O)/C(C#N)=C/c2ccc3c(c2)OCO3)cc(OC)c1OC`, the concentration for half-maximal inhibition (IC50) with K562 was more than 10 µM.

With `COc1ccc(/C=C/C(=O)c2cc(OC)c(OC)c(OC)c2)cc1O`, the 50% inhibitory concentration (IC50) at Tubulin amounted to 10 µM.

`COc1ccc(/C=C(\C#N)C(=O)c2cc(OC)c(OC)c(OC)c2)cc1` gave a concentration for half-maximal inhibition (IC50) in the assay with K562 of more than 10 µM.

In the assay with K562, `COc1ccc(/C=C(\F)C(=O)c2cc(OC)c(OC)c(OC)c2)cc1F` gave an IC50 of 0.77 µM.

`CCOC(=O)/C(=C/c1ccc(OC)c(O[Si](C)(C)C(C)(C)C)c1)C(=O)c1cc(OC)c(OC)c(OC)c1` showed an IC50 in the assay with K562 of 4.29 µM.

In the case of `COc1ccc(/C=C(\C#N)C(=O)c2cc(OC)c(OC)c(OC)c2)cc1O[Si](C)(C)C(C)(C)C`, the IC50 in the assay on K562 is more than 10 µM.

In turn, `COc1cc(C(=O)/C(C#N)=C/c2ccc(OC)c(OC)c2OC)cc(OC)c1OC` returned an IC50 in the assay on K562 of more than 10 µM.

In turn, `COc1ccc(/C=C(\F)C(=O)c2cc(OC)c(OC)c(OC)c2)cc1OC` displayed an IC50 with K562 of 1.21 µM. This lies in the single-digit micromolar range.

With `CCOC(=O)/C(=C/c1ccc(OC)cc1)C(=O)c1cc(OC)c(OC)c(OC)c1`, the IC50 in the assay on K562 is more than 10 µM.

The molecule `COc1ccc(/C=C(\C#N)C(=O)c2cc(OC)c(OC)c(OC)c2)cc1Br` returned an IC50 with K562 of more than 10 µM.

Regarding `COc1ccc(/C=C(\F)C(=O)c2cc(OC)c(OC)c(OC)c2)cc1O`, the half-inhibitory concentration (IC50) was determined as 0.6 µM on Tubulin and 0.0137 µM in the assay with K562.

Turning to `COc1ccc(/C=C(\F)C(=O)c2cc(OC)c(OC)c(OC)c2)cc1`, the results for the IC50 against Tubulin and in the assay on K562 were 4.6 µM and 0.39 µM, respectively.

Regarding `COc1ccc(/C=C(\C#N)C(=O)c2cc(OC)c(OC)c(OC)c2)c(F)c1`, in the assay with K562, the IC50 is more than 10 µM.

Consider `COc1cc(C(=O)/C(C#N)=C/c2ccc(C(F)(F)F)cc2)cc(OC)c1OC`, for which, in the assay with K562, the IC50 was more than 10 µM.

`CCOC(=O)/C(=C/c1ccc(OC)c(OC)c1)C(=O)c1cc(OC)c(OC)c(OC)c1` showed an IC50 in the assay with K562 of more than 10 µM.
